Data on 13 compounds can be found in PubChem BioAssay.

Assay [1] in a line: inhibitors of TNFa-induced NFkB p65 translocation, primary screen, imaging, HUVEC, MLSMR starter and 10KST1 sets (AID 438;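 active means inhibition above 20% together with a positive visual image hit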;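 further: compound added about 3h40 before a 20 min TNFalpha stimulation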;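 on inhibition: signal is the nuclear over cytoplasmic p65 intensity ratio per well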). The settings on record: HUVEC TNFa-induced p65 nuclear translocation; cell count: measured here: nuclei count (cytotoxicity indicator), at 2.08 µM; inhibition: at 2 µM, stronger effect = higher value, 0% TNFa-plus-vehicle, 100% no-TNFa wells.
Assay [2] can be described thus: inhibitors of mutant huntingtin aggregation, primary screen, imaging, exon1htt(103Q)mCFP cells, high-content imaging (AID 483;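 active means visual image review flags a hit and inhibition of aggregation exceeds 20%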;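 further: compound exposure lasted 3 days before fixation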;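 on nuclei count: percent of the per-plate median nuclei count of sample wells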). The following applies: exon1htt(103Q)mCFP cell line, aggregate imaging, at 2 µM; inhibition of aggregation: stronger effect = higher value; nuclei count: measured here: cell count, toxicity.
A short description of assay [3]: inhibitors of E-selectin induction by TNFa, primary screen, imaging, HUVEC, immunofluorescence, MLSMR starter and 10KST1 sets (AID 487;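 active means visually confirmed hit in the image check and inhibition above 20%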;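 on inhibition: signal is fraction of cell area covered by stained E-selectin grains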;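 on nuclei count: 100% = median nuclei count of all wells on the same plate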). The settings on record: HUVEC TNFalpha-induced E-selectin immunofluorescence imaging, at 2 µM; inhibition: stronger effect = higher value; nuclei count: measured here: cell number, toxicity.
Assay [4] concerns the target Voltage-gated potassium channel subunit beta-2 (Rattus norvegicus) (UniProt P62483). In words: KvBeta enzyme negative modulators, primary screen, biochemical, NADPH fluorescence (AID 622).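 Further: slope of raw intensity against log time taken from 70 to 1610 s.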 The settings on record: recombinant KvBeta, 4-cyanobenzaldehyde reduction, at 10 µM, stronger effect = higher value.
The target is the same in assay [5]. Nature of the assay: KvBeta positive modulators, primary screen, biochemical, NADPH fluorescence (AID 623;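 active means NADPH fluorescence slope more negative than the mean of all samples by about 3 SD, 99.7% confidence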;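 further: fluorescence intensity change per second fitted from 20 to 320 s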). The following applies: Recombinant KvBeta, NADPH fluorescence decrease slope, 10 min; at 10 µM; stronger effect = lower value.
Assay [6] deals with Muscarinic acetylcholine receptor M4 (Homo sapiens) (UniProt P08173). Nature of the assay: compounds altering M4/GIRK thallium flux, either direction, primary screen, M4 allosteric agonist project, cell-based, HEK293 M4/GIRK, BTC-AM (AID 625;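 active means fluorescence slope after compound addition differing from the mean of all tested samples at 99.7% confidence, mostly higher but some lower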;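 further: thallium influx through GIRK channels coupled to M4 in HEK293 cells with BTC-AM dye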). The settings on record: at 10 µM, actives lie on both sides. A digest of the protocol:
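assay system = HEK293 cells with M4 receptor and GIRK channels | medium = pH 7.3 thallium assay buffer | doses = 10 µM final, single point | timing = cells overnight at 37 °C, BTC-AM loading 1 h, reads 2 min total | signal = BTC-AM fluorescence, 1 Hz kinetic reads | read-out = post-addition slope, 15–24 s, of baseline-normalized fluorescence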

Assay [7] in a line: inhibitors of Sendai virus-induced IRF3 signaling, primary screen, TLR/RLR signaling modifier project, cell-based, Sendai virus stimulus, luciferase, 10K MLSCN set (AID 602276;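 active means inhibition at or above 50% at 10 µM; inactive means inhibition below 50%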;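 further: firefly luciferase from ISG56 promoter only with Renilla not read in this screen; 0% = Sendai virus plus DMSO and 100% = medium plus DMSO without virus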). The settings on record: HEK293 RL24 IRF3 luciferase reporter, at 10 µM, stronger effect = higher value.
Assay [8] is described as follows: inhibitors of poly I:C-induced TLR3 signaling, primary screen, cell-based, poly I:C stimulus, luciferase, 10K MLSCN set (AID 602277;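 active means inhibition of the reporter signal at or above 50%; inactive means inhibition below 50%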). The settings on record: HEK293-TLR3 RL24 IRF3 luciferase reporter, at 10 µM, stronger effect = higher value.

Active and inactive are the calls of the source.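 How the source made its calls, unless noted: active means fluorescence slope higher than the sample average by over 3 SD (cut at about -0.22 in these data, passing the limit was not always enough); inactive means the rest.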

Sequence of Voltage-gated potassium channel subunit beta-2 (Rattus norvegicus) (P62483 whole entry, looked up): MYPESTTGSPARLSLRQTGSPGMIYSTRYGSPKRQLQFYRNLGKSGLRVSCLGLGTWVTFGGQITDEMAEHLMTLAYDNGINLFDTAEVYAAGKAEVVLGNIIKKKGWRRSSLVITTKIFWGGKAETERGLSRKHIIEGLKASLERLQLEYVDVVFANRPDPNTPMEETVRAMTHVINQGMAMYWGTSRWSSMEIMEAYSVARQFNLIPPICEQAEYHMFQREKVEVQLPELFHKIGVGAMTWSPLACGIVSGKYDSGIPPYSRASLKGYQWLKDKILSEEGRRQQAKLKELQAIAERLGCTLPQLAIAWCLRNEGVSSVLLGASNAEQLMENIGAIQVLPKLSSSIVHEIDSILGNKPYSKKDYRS
Sequence of Muscarinic acetylcholine receptor M4 (Homo sapiens) (P08173 whole entry, looked up): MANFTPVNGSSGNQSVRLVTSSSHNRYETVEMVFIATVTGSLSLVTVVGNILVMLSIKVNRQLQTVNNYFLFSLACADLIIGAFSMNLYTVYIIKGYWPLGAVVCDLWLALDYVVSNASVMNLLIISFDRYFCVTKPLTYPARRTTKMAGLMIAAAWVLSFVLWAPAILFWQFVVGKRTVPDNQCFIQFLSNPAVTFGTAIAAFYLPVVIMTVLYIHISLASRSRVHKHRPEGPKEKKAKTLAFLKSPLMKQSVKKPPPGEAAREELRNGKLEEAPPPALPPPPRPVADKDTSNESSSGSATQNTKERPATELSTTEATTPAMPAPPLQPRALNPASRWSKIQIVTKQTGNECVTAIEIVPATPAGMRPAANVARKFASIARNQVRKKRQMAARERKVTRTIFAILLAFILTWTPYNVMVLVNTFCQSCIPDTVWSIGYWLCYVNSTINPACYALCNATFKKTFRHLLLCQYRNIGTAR

Consider `O=C(O)C1CC(=O)N(c2ccc(OCc3c(F)cccc3Cl)cc2)C1` (stereo not drawn), for which the cell count in assay [1] was found to be 571. Also, the inhibition in assay [1] was -18.3% (inactive); in assay [3], -18.6% (inactive); in assay [7], 4.5% (inactive); in assay [8], 17.3% (inactive). In addition, in assay [2], the inhibition of aggregation was -13% (inactive). The figures for the nuclei count in assay [2] and in assay [3] were 100% and 116%, respectively. For the same compound, the fluorescence slope was -0.568 (inactive) in assay [4] and 0.0057 (inactive) in assay [6]. Besides, in assay [5], the NADPH fluorescence slope is -2.6e-05 (inactive).
As to `COc1cc(NC(=O)c2ccc(COCC(F)(F)F)o2)cc(OC)c1OC`, the cell count in assay [1] worked out at 753. Also, the inhibition in assay [1] is -11.9% (inactive); in assay [3], -71% (inactive); in assay [7] it was 15.8% (inactive); in assay [8], 24.7% (inactive). The inhibition of aggregation in assay [2] is -25% (inactive). Also, the nuclei count in assay [2] worked out at 116%; in assay [3] it was 118%. The fluorescence slope in assay [4] is -0.553 (inactive); in assay [6], 0.00529 (inactive). Moreover, the NADPH fluorescence slope in assay [5] was -4.6e-05 (inactive).
Turning to `N#Cc1c(NC(=O)COC(=O)C2CC3C=CC2C3)oc(-c2ccccc2)c1-c1ccccc1` (stereo not drawn), in assay [1], the cell count came out at 282. In addition, the inhibition in assay [1] was 18.4% (inactive); in assay [3], -44.1% (inactive); in assay [7], -1.94% (inactive); in assay [8] it was 99% (active). Also, the inhibition of aggregation in assay [2] was -7.7% (inactive). In addition, the nuclei count in assay [2] was found to be 95.7%; in assay [3], 94.6%. For the same compound, the results for the fluorescence slope in assay [4] and in assay [6] were -0.399 (inactive) and 0.00531 (inactive), respectively. Further, in assay [5], the NADPH fluorescence slope was -0.000409 (inactive).
Regarding `CC(C)(C)n1nc2c(c1NC(=O)COc1ccc(Cl)cc1)CSC2`, in assay [1], the cell count was found to be 643. Besides, the inhibition is 3.8% (inactive) in assay [1], 30.9% (inactive) in assay [3], 18% (inactive) in assay [7] and 25.3% (inactive) in assay [8]. In addition, in assay [2], the inhibition of aggregation is 13.9% (inactive). Also, the figures for the nuclei count in assay [2] and in assay [3] were 93.1% and 95.3%, respectively. For the same compound, the fluorescence slope was -0.467 (inactive) in assay [4] and 0.00791 (inactive) in assay [6]. The NADPH fluorescence slope in assay [5] was -3.3e-06 (inactive).
Regarding `CCOC(=O)CCCn1nc(C)n2c(cc3sccc32)c1=O`, the cell count in assay [1] is 563. For the same compound, the inhibition is -3.2% (inactive) in assay [1], -28.3% (inactive) in assay [3], -11.6% (inactive) in assay [7] and -28.8% (inactive) in assay [8]. In assay [2], the inhibition of aggregation was -1.6% (inactive). Further, the nuclei count in assay [2] and in assay [3] was 119% in each case. In addition, the fluorescence slope in assay [4] is -0.406 (inactive); in assay [6], 0.00716 (inactive). Besides, the NADPH fluorescence slope in assay [5] was 8.7e-05 (inactive).
With `Cc1cc2ncn(N)c2cc1C`, the cell count in assay [1] worked out at 711. The inhibition in assay [1] is -25.9% (inactive); in assay [3], -53.3% (inactive); in assay [7] it was 17.6% (inactive); in assay [8], 15.1% (inactive). Besides, the inhibition of aggregation in assay [2] was -20.7% (inactive). Moreover, the nuclei count in assay [2] came out at 108%; in assay [3], 118%. In addition, the fluorescence slope in assay [4] was -0.224 (inactive); in assay [6], 0.00519 (inactive). The NADPH fluorescence slope in assay [5] was -1e-05 (inactive).
Turning to `COCCn1c(N)c(C(=O)Nc2sc3c(c2C(=O)OC)CCCC3)c2nc3ccccc3nc21`, the cell count in assay [1] is 670. Moreover, the inhibition in assay [1] was 14.9% (inactive); in assay [3], 5.1% (inactive); in assay [7], 19.4% (inactive); in assay [8], 9.11% (inactive). Besides, the inhibition of aggregation in assay [2] was 21.8% (inactive). Further, the nuclei count in assay [2] was 84.1%; in assay [3], 100%. Also, the values for the fluorescence slope in assay [4] and in assay [6] were -0.57 (inactive) and 0.00595 (inactive), respectively. Further, in assay [5], the NADPH fluorescence slope is 4.8e-06 (inactive).
As for `O=c1[nH]c2ccc(S(=O)(=O)N3CCN(C4CCCCC4)CC3)cc2[nH]c1=O`, the cell count in assay [1] came out at 264. Moreover, the inhibition in assay [1] was -7.8% (inactive); in assay [3] it was -52.5% (inactive); in assay [7], -0.0358% (inactive); in assay [8] it was 6.71% (inactive). Further, the inhibition of aggregation in assay [2] was -36.5% (inactive). Moreover, the nuclei count in assay [2] was determined as 90.7%; in assay [3], 122%. Moreover, the fluorescence slope in assay [4] is -0.484 (inactive); in assay [6], 0.00453 (inactive). The NADPH fluorescence slope in assay [5] is -0.000259 (inactive).
With `CC(C)=CCSc1nnc(CCNC(=O)OC(C)(C)C)o1`, the cell count in assay [1] was found to be 391. For the same compound, the inhibition in assay [1] was 14.5% (inactive); in assay [3], 22.3% (inactive); in assay [7] it was 9.62% (inactive); in assay [8], 12.6% (inactive). The inhibition of aggregation in assay [2] is 17.1% (inactive). Moreover, the nuclei count was found to be 90% in assay [2] and 95.7% in assay [3]. The fluorescence slope in assay [4] was -0.402 (inactive); in assay [6], 0.00571 (inactive). In assay [5], the NADPH fluorescence slope was 8.7e-05 (inactive).
On to `Cc1ccc(C(=O)C2COC(=O)C2)cc1` (stereo not drawn), for which, in assay [1], the cell count turned out to be 333. Further, the inhibition in assay [1] was 4.9% (inactive); in assay [3], -31.2% (inactive); in assay [7], 18.7% (inactive); in assay [8], 0.799% (inactive). In addition, the inhibition of aggregation in assay [2] was -2.7% (inactive). The nuclei count is 116% in assay [2] and 103% in assay [3]. Besides, the fluorescence slope in assay [4] was -0.579 (inactive); in assay [6], 0.00631 (inactive). Moreover, the NADPH fluorescence slope in assay [5] is -2.8e-05 (inactive).
As for `NC(=O)c1c(-c2ccccc2)oc2ccc(O)cc12`, the cell count in assay [1] was 380. The inhibition in assay [1] is -4.7% (inactive); in assay [3] it was -104% (inactive); in assay [7], -8.7% (inactive); in assay [8] it was -13.7% (inactive). Besides, the inhibition of aggregation in assay [2] was 11.1% (inactive). Besides, the nuclei count in assay [2] is 103%; in assay [3] it was 92.8%. Further, the fluorescence slope was -0.532 (inactive) in assay [4] and 0.00463 (inactive) in assay [6]. Moreover, in assay [5], the NADPH fluorescence slope is -1.2e-05 (inactive).
As to `CC(C)(C)Nc1nc(OCC(F)(F)F)nc(OCC(F)(F)F)n1`, the cell count in assay [1] was found to be 448. The inhibition in assay [1] is 11.9% (inactive); in assay [3], -0.8% (inactive); in assay [7] it was 7.39% (inactive); in assay [8] it was 8.5% (inactive). In addition, the inhibition of aggregation in assay [2] is -14.2% (inactive). Also, the nuclei count in assay [2] was determined as 103%; in assay [3], 114%. The fluorescence slope was -0.424 (inactive) in assay [4] and 0.00457 (inactive) in assay [6]. Also, in assay [5], the NADPH fluorescence slope is -0.000395 (inactive).
`C=CCN1C(=O)/C(=C2/Sc3ccccc3N2C)SC1=Nc1c(C)n[nH]c1C`: the cell count in assay [1] amounted to 401. The inhibition in assay [1] was -0.2% (inactive); in assay [3] it was -70.1% (inactive); in assay [7], 12.6% (inactive); in assay [8] it was 10.1% (inactive). Besides, the inhibition of aggregation in assay [2] was -18.2% (inactive). In addition, the nuclei count in assay [2] was 103%; in assay [3], 106%. For the same compound, the results for the fluorescence slope in assay [4] and in assay [6] were -0.519 (inactive) and 0.00378 (inactive), respectively. Besides, the NADPH fluorescence slope in assay [5] is -2.3e-05 (inactive).
